Measured values as given in ChEMBL document CHEMBL1687872, “Synthesis, molecular docking and binding studies of selective serotonin transporter inhibitors” (Eur J Med Chem, 2011).

Legend:
Oryctolagus cuniculus [1] = species: Oryctolagus cuniculus; test: Ratio of Ki for DAT in rabbit striatal membrane to Ki for SERT in rabbit cortical membrane; assay type: cell membranes
Outline: (§1)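 Ratio of the radioligand-binding Ki values from rabbit membranes: DAT ([3H]WIN 35,428, striatum) or NET ([3H]nisoxetine, cortex) Ki divided by SERT ([3H]paroxetine, cortex) Ki.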

[2] = Displacement of [3H]-paroxetine from SERT in rabbit cortical membrane; assay type: cell membranes, Oryctolagus cuniculus
Outline: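 Competition against [3H]paroxetine (Kd 56.00 pM) on rabbit frontal cortex membranes, in duplicate, at least seven test concentrations from ethanol stocks diluted in Tris-HCl saline buffer; filtration and scintillation counting; Ki calculated by Cheng-Prusoff, mean ± s.e.m. of three independent experiments.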

[3] = Displacement of [3H]-WIN 35,428 from DAT in rabbit striatal membrane; assay type: cell membranes, Oryctolagus cuniculus, Striatum
Outline: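 Rabbit striatal membranes (0.2 mg protein) in 50 mM Tris-HCl pH 7.4, 120 mM NaCl, 5 mM KCl with 0.5–2 nM [3H]WIN 35,428 (Kd 6.1 nM), 2 h at 4 °C; dopamine defines nonspecific binding; filtration over polyethylenimine-soaked GF/C filters, scintillation counting; ≥7 concentrations; Ki via Cheng-Prusoff, mean ± s.e.m. of three experiments in duplicate.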

Oryctolagus cuniculus [4] = species: Oryctolagus cuniculus; test: Ratio of Ki for NET in rabbit cortical membrane to Ki for SERT in rabbit cortical membrane; assay type: cell membranes; outline: as §1
[5] = Displacement of [3H]-Nisoxetine from NET in rabbit cortical membrane; assay type: cell membranes, Oryctolagus cuniculus

Row | SMILES | Ratio Ki (Oryctolagus cuniculus [1]) | Ki [2] [nM] | Ki [3] [nM] | Ratio Ki (Oryctolagus cuniculus [4]) | Ki [5] [nM]
1 | Fc1ccc(C2CCNC/C2=N\OCc2ccc(C(F)(F)F)cc2)cc1 (racemic) | 45 | 139 | 6200 | – | –
2 | FC(F)(F)c1ccc(C2CCNC/C2=N\OCc2ccccc2Cl)cc1 (racemic) | 43 | 96.6 | 4200 | – | –
3 | Fc1ccc(C2CCNC/C2=N/OCc2ccc(C(F)(F)F)cc2)cc1 (racemic) | > 1000 | 98.4 | > 100000 | 198 | 19500
4 | Fc1ccc(CO/N=C2/CNCCC2c2ccc(C(F)(F)F)cc2)cc1 (configuration not stated) | > 1000 | 96.8 | > 100000 | 96 | 9300
5 | Fc1ccc([C@@H]2CCNC[C@H]2COc2ccc3c(c2)OCO3)cc1 [PAROXETINE] | 2480 | 0.31 | 769 | 258 | 80
6 | FC(F)(F)c1ccc(C2CCNC/C2=N/OCc2ccccc2Cl)cc1 (racemic) | > 9000 | 10.3 | > 100000 | 972 | 10000
7 | Fc1ccc(CO/N=C2\CNCCC2c2ccc(C(F)(F)F)cc2)cc1 (racemic) | 7 | 396 | 2800 | – | –
8 | Fc1ccc(C(OCCN2CCN(CCCc3ccccc3)CC2)c2ccc(F)cc2)cc1 [VANOXERINE] | – | – | 1.5 | – | –
9 | Fc1ccc(CO/N=C2\CNCCC2c2ccc(F)cc2)cc1 (racemic) | 10 | 306 | 3190 | – | –
10 | CNCCC(Oc1ccccc1OC)c1ccccc1 (configuration not stated) [NISOXETINE] | – | – | – | – | 3.5
11 | CNCC[C@@H](Oc1ccc(C(F)(F)F)cc1)c1ccccc1 [R-FLUOXETINE] | 670 | 5.8 | 4000 | 105 | 609
12 | Fc1ccc(C2CCNC/C2=N\OCc2ccccc2Cl)cc1 (racemic) | 47 | 81.1 | 3800 | – | –
13 | Fc1ccc(C2CCNC/C2=N/OCc2ccccc2Cl)cc1 (racemic) | 571 | 22.6 | 12900 | 496 | 11200
14 | Fc1ccc(CO/N=C2/CNCCC2c2ccc(F)cc2)cc1 (racemic) | 329 | 28.7 | 9460 | 466 | 13400
